15 compounds from ChEMBL document CHEMBL2034925, “Isoprenylated flavonoid and adipogenesis-promoting constituents of Dodonaea viscosa” (2012) can be followed below.

The test system of test [1] is 3T3-L1. Briefly: Adipogenic activity in mouse 3T3L1 cells assessed as increase in triglyceride level at 3 uM after 8 days relative to control. Type of test: functional. The method in brief:
(§1)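 3T3L1 fibroblasts grown in DMEM/10% newborn calf serum, 37 °C, 5% CO2. Two days post-confluence, differentiation induced with 2 μg/mL insulin, 1 μM dexamethasone, 125 μM IBMX in DMEM/10% FBS. Medium was then changed every two days to 10% FBS/DMEM plus 2 μg/mL insulin. Compounds added at induction and kept 8 days. Cells lysed by three freeze/thaw cycles; triglyceride measured by enzymatic kit.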

The test system of test [2] is 3T3-L1. Kind of test: Adipogenic activity in mouse 3T3L1 cells assessed as upregulation of GLUT4 gene expression at 3 to 30 uM by RT-PCR analysis. Type of test: functional, cell-based. The gist of the method:
(§2)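 In differentiating 3T3L1 cells (insulin/dexamethasone/IBMX induction, compounds added at induction), total RNA extracted with TRIzol, reverse-transcribed, then quantitative PCR run with mouse primers for GLUT4 or aP2, with β-actin as reference gene.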

Test [3] has as its system 3T3-L1. Briefly: Adipogenic activity in mouse 3T3L1 cells assessed as upregulation of ap2 protein expression at 3 to 10 uM by […] analysis. Type of test: functional, cell-based. The gist of the method: (§3)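 Differentiating 3T3L1 cells (insulin/dexamethasone/IBMX induction, compounds added at induction) harvested in RIPA buffer with protease inhibitors. Proteins resolved by SDS-PAGE and blotted onto PVDF. Blots probed with primary antibodies to GLUT4 or aP2 and β-actin, then HRP-conjugated secondary antibodies.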

Test [4] deals with 3T3-L1. Briefly: Adipogenic activity in mouse 3T3L1 cells assessed as upregulation of ap2 gene expression at 3 to 30 uM by RT-PCR analysis. Type of test: functional, cell-based. The gist of the method: as §2
Test [5] deals with 3T3-L1. Kind of test: Adipogenic activity in mouse 3T3L1 cells assessed as intracellular lipid droplet accumulation at 10 to 30 uM after 8 days by oil red O staining. It is filed as functional, cell-based. The method in brief: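 3T3L1 fibroblasts, differentiation induced 2 days post-confluence with insulin (2 μg/mL), dexamethasone (1 μM), IBMX (125 μM) in 10% FBS/DMEM, then insulin-supplemented 10% FBS/DMEM changed every 2 days. Compounds present from induction. After 8 days of differentiation, cells stained with Oil Red O and photographed.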

For test [6], the system named is 3T3-L1. Kind of test: Adipogenic activity in mouse 3T3L1 cells assessed as upregulation of GLUT4 protein expression at 3 to 10 uM by […] analysis. It is filed as functional, cell-based. The method in brief: as §3
For test [7], the system named is 3T3-L1. Briefly: Adipogenic activity in mouse 3T3L1 cells assessed as increase in triglyceride level at 10 uM after 8 days relative to control. Type of test: functional. The method in brief:
as §1

Test [8] has as its system 3T3-L1. Briefly: Adipogenic activity in mouse 3T3L1 cells assessed as increase in triglyceride level after 8 days relative to control. It is filed as functional, cell-based. The method in brief:
as §1

The test system of test [9] is 3T3-L1. Kind of test: Adipogenic activity in mouse 3T3L1 cells assessed as increase in triglyceride level at 30 uM after 8 days relative to control. It is filed as functional. The method in brief:
as §1

For test [10], the system named is 3T3-L1. Kind of test: Adipogenic activity in mouse 3T3L1 cells assessed as increase in triglyceride level at 1 uM after 8 days relative to control. Type of test: functional. The gist of the method: as §1
The subject of test [11] is 3T3-L1. Briefly: Adipogenic activity in mouse 3T3L1 cells assessed as upregulation of GLUT4 protein expression at 3 to 30 uM by […] analysis. It is filed as functional, cell-based. The gist of the method: as §3
The test system of test [12] is 3T3-L1. Kind of test: Adipogenic activity in mouse 3T3L1 cells assessed as upregulation of ap2 protein expression at 3 to 30 uM by […] analysis. Type of test: functional, cell-based.

Calls of active or inactive are those of the source. The calls are words filed in the database; no cut-off is given here.

With `C=C(C)C(O)Cc1cc(-c2oc3cc(O)c(OC)c(O)c3c(=O)c2OC)cc(CCC(C)CO)c1O` (stereo not drawn) [DODOVISCIN A], the results for the Activity in the test on 3T3-L1 [1] and in the test on 3T3-L1 [7] were 138.5% and 248.3%, respectively. Besides, the result with 3T3-L1 [2], in the test with 3T3-L1 [3], in the test with 3T3-L1 [4], in the test on 3T3-L1 [5] and with 3T3-L1 [6] was Active.
As to `COc1c(O)cc2oc(-c3ccc(O)cc3)c(OC)c(=O)c2c1O`, the outcome in the test on 3T3-L1 [8] was inactive.
`COc1c(-c2ccc(O)c(CCC(C)CO)c2)oc2cc(O)cc(O)c2c1=O` (stereo not drawn) [DODOVISCIN I]: the Activity in the test on 3T3-L1 [1] stood at 189.6%.
As to `COc1c(O)cc2oc(-c3cc(CC=C(C)C)c(O)c(C[C@H](O)C(C)(C)O)c3)c(OC)c(=O)c2c1O` [DODOVISCIN D], the results for the Activity in the test with 3T3-L1 [1], in the test with 3T3-L1 [9] and with 3T3-L1 [7] were 103.2%, 198.2% and 117.8%, respectively.
For `COc1c(-c2cc(CC=C(C)C)c(O)c(CC=C(C)C)c2)oc2cc(O)cc(O)c2c1=O`, the Activity in the test on 3T3-L1 [1] is 169.9%.
As to `COc1c(O)cc2oc(-c3cc(CC=C(C)C)c(O)c(CCC(C)CO)c3)c(OC)c(=O)c2c1O` (stereo not drawn), the Activity is listed as 233% with 3T3-L1 [1] and 289.8% in the test with 3T3-L1 [7]. Besides, the outcome with 3T3-L1 [2], with 3T3-L1 [3], in the test on 3T3-L1 [4], in the test on 3T3-L1 [5] and in the test on 3T3-L1 [6] was Active.
Consider `C=C(C)C(O)Cc1cc(-c2oc3cc(O)c(OC)c(O)c3c(=O)c2OC)cc(CC=C(C)C)c1O` (stereo not drawn) [DODOVISCIN B], for which the Activity in the test with 3T3-L1 [1] stood at 328.1%.
On the same count and under the same terms, in the case of `COc1c(O)cc2oc(-c3cc(CC=C(C)C)c(O)c(C/C=C(\C)CO)c3)c(OC)c(=O)c2c1O` [DODOVISCIN G] it was 355.7%.
Turning to `CN(CCOc1ccc(CC2SC(=O)NC2=O)cc1)c1ccccn1` (stereo not drawn) [ROSIGLITAZONE], in the test on 3T3-L1 [10], the Activity was 335.6%.
Regarding `COc1c(-c2cc(CC=C(C)C)c(O)c(CCC(C)CO)c2)oc2cc(O)cc(O)c2c1=O` (stereo not drawn) [DODOVISCIN H], the Activity in the test on 3T3-L1 [1] is given as 263.1%.
On to `COc1c(-c2ccc(O)cc2)oc2cc(O)cc(O)c2c1=O`, for which the outcome in the test with 3T3-L1 [8] was inactive.
For the compound `COc1cc(O)c2c(c1)O[C@H](c1cc(O)cc(O)c1)CC2=O` [BLUMEATIN], the Activity turned out to be 121.2% with 3T3-L1 [1], 219.2% in the test on 3T3-L1 [9] and 161.3% with 3T3-L1 [7]. Besides, the outcome with 3T3-L1 [2], in the test with 3T3-L1 [4], in the test on 3T3-L1 [11], in the test with 3T3-L1 [5] and in the test with 3T3-L1 [12] was Active.
In the case of `COc1c(O)cc2oc(-c3cc(CC=C(C)C)c(O)c(CC=C(C)C)c3)c(OC)c(=O)c2c1O`, in the test with 3T3-L1 [1], the Activity is on record as 256.2%.
Turning to `COc1c(-c2cc(CC=C(C)C)c(O)c(C/C=C(\C)CO)c2)oc2cc(O)cc(O)c2c1=O` [DODOVISCIN E], the Activity in the test on 3T3-L1 [1] was found to be 280.2%.
On to `COc1cc(O)c2c(c1)O[C@H](c1ccc(O)cc1)CC2=O` [SAKURANETIN], for which the Activity with 3T3-L1 [1] was determined as 278.8%; in the test with 3T3-L1 [9], 459.4%; in the test with 3T3-L1 [7] it was 419.9%.
